Data reported in ChEMBL document CHEMBL4808210, “Mapping Chromone-3-Phenylcarboxamide Pharmacophore: Quid Est Veritas?” (J Med Chem, 2021).
Activity calls are given as the source filed them. The rule behind the calls is not given here.

Assays:
[1] = Solubility of the compound in phosphate buffer at > 10 uM; assay type: physicochemical
[2] = target: T1, Amine oxidase [flavin-containing] B (Homo sapiens, UniProt P27338); assay: (§1) Inhibition of recombinant human MAO-B expressed in baculovirus infected BTI-TN- 5B1-4 insect cells using kynuramine as substrate preincubated for 10 mins in presence of substrate followed by enzyme addition and measured every minute for 30 mins by spectrophotometry analysis; assay type: cell-based
T1 sequence (P27338 whole entry): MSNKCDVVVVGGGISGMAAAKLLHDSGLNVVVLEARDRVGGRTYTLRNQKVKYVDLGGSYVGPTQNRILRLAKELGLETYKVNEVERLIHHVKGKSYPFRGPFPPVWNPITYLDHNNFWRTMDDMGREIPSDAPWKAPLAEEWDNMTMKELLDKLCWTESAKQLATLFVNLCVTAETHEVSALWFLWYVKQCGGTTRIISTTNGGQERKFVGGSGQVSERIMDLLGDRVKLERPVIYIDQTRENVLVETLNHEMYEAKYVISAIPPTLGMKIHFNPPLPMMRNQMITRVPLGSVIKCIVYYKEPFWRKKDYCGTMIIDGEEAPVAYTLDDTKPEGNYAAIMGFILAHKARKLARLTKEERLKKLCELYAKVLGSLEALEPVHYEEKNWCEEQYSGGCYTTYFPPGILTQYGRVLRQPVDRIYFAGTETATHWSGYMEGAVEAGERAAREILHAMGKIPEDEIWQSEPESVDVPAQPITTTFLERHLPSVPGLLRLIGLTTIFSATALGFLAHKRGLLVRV

[3] = tested on: Caco-2; assay: Cytotoxicity against human Caco-2 cells assessed as effect on cell viability at 1 to 10 uM measured after 24 hrs by MTT assay; assay type: cell-based; details: caco-2, 24 h, dose 1-10 µM
In short: (§2)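 Caco-2 cells, and SH-SY5Y cells first differentiated toward a dopaminergic-like phenotype, were treated for 24 h with compounds at 1 and 10 μM. Metabolic activity was read as MTT reduction to formazan, relative to untreated cells. Mean ± SEM of at least three independent experiments, each in triplicate.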

[4] = target: T2, Amine oxidase [flavin-containing] A (Homo sapiens, UniProt P21397); assay: (§3) Inhibition of recombinant human MAO-A expressed in baculovirus infected BTI-TN- 5B1-4 insect cells using kynuramine as substrate preincubated for 10 mins in presence of substrate followed by enzyme addition and measured every minute for 30 mins by spectrophotometry analysis
T2 sequence (P21397 whole entry): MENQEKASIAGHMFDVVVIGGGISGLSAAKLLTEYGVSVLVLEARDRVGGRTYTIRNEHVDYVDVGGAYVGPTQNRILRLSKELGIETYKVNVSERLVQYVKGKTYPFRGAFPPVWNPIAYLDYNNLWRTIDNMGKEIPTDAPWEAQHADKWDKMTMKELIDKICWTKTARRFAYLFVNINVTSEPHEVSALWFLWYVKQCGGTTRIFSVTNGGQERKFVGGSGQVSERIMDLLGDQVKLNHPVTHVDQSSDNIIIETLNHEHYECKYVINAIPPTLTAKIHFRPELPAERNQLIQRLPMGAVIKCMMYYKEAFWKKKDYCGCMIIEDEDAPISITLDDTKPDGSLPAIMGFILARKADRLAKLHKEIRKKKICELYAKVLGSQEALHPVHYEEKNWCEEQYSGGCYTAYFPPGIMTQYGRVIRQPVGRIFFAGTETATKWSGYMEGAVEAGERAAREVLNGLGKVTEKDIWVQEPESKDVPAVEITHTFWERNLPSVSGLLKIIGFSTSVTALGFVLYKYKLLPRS
In short: (§4)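 Recombinant hMAO-A and hMAO-B were assayed with kynuramine as substrate. Percent inhibition was taken at 10 μM, the highest concentration tested. Where the hMAO-A IC₅₀ was not reached, it was taken as 10 μM.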

[5] = species on record: Homo sapiens; assay: Selectivity index, ratio of IC50 for recombinant human MAO-A expressed in baculovirus infected BTI-TN- 5B1-4 insect cells to IC50 for recombinant human MAO-B expressed in baculovirus infected BTI-TN- 5B1-4 insect cells using kynuramine as substrate preincubated for 10 mins in presence of substrate followed by enzyme addition and measured every minute for 30 mins by spectrophotometry analysis; in short: as §4
[6] = tested on: SH-SY5Y; assay: Cytotoxicity against human SH-SY5Y cells assessed as effect on NR uptake at 1 to 10 uM measured after 24 hrs by neutral red uptake assay; assay type: cell-based; details: dose 1-10 µM
In short: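 Differentiated SH-SY5Y cells were exposed to compounds at 1 and 10 μM for 24 h. Lysosomal activity was read as neutral red dye uptake and compared with untreated cells. Mean ± SEM of at least three independent experiments run in triplicate.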

[7] = tested on: HEK293; assay: Cytotoxicity against HEK293 cells at 10 uM incubated for 24 to 48 hrs by Celltiter-Glo assay relative to control; assay type: cell-based; details: human, hek293, 10 µM, time 24-48 hrs
In short: (§5)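 Cells (HEK-293, HUVEC, MCF-7) exposed to test compounds at 10 μM for 24 h; cytotoxicity read in triplicate with a luminescence kit measuring intracellular ATP levels.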

[8] = tested on: HUVEC; assay: Cytotoxicity against HUVEC cells at 10 uM incubated for 24 to 48 hrs by Celltiter-Glo assay relative to control; assay type: cell-based; details: human, time 24-48 hrs; in short: as §5
[9] = tested on: SH-SY5Y; assay: Protection against iron(III)-induced damage in human SH-SY5Y cells assessed as increase in lysosomal activity at 1 to 10 uM pretreated for 30 mins followed by iron(III) treatment at 1500 uM after 24 hrs by NR uptake assay; assay type: functional, cell-based; details: dose 1-10 µM, time 24.5 hrs
In short: (§6)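 Differentiated SH-SY5Y cells were pretreated with compounds at 1 or 10 μM for 30 min, then exposed to iron(III) at 1000 or 1500 μM for 24 h. Viability was read by neutral red uptake. Mean ± SD of three independent experiments, two-way ANOVA.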

[10] = target: ATP-dependent translocase ABCB1 (Homo sapiens, UniProt P08183); assay: Modulation of P-gp-mediated Rhodamine-123 efflux in human Caco-2 cells assessed as Rhodamine-123 accumulation at 10 uM pretreated for 30 mins in presence or absence of Zos followed by Rho-123 addition and measured after 90 mins by fluorescence spectroscopy; assay type: cell-based; details: caco-2, 2 h, time 120 min
In short: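 Caco-2 cells were exposed to compounds at 10 μM during incubation with the P-gp substrate rhodamine 123 (5 μM). Zosuquidar served as the specific P-gp inhibitor. Cellular rhodamine 123 was read by fluorescence spectroscopy. Mean ± SEM of at least three independent experiments in triplicate.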

[11] = tested on: HEK293; assay: Cytotoxicity against HEK293 cells incubated for 24 to 48 hrs by Celltiter-Glo assay; assay type: cell-based, Homo sapiens
[12] = tested on: MCF7; assay: Cytotoxicity against human MCF7 cells at 10 uM incubated for 24 to 48 hrs by Celltiter-Glo assay relative to control; assay type: cell-based; details: mcf7, 10 µM, time 24-48 hrs; in short: as §5
[13] = target: hERG (Homo sapiens, UniProt Q12809); assay: Inhibition of human ERG at 10 uM incubated for 2 hrs by fluorescence polarization assay relative to control
In short: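 hERG binding was measured by fluorescence polarization, using a homogenized membrane preparation containing hERG plus a fluorescent tracer. A drop in FP signal from tracer displacement was read as inhibition. Compounds were tested at 10 μM.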

[14] = tested on: MCF7; assay: Cytotoxicity against human MCF7 cells incubated for 24 to 48 hrs by Celltiter-Glo assay; assay type: cell-based
[15] = tested on: SH-SY5Y; assay: Cytotoxicity against human SH-SY5Y cells assessed as reduction in cell viability at 10 uM measured after 24 hrs by MTT assay relative to control; assay type: cell-based; in short: as §2
[16] = tested on: SH-SY5Y; assay: Protection against iron(III)-induced damage in human SH-SY5Y cells assessed as increase in lysosomal activity at 1 to 10 uM pretreated for 30 mins followed by iron(III) treatment at 1000 uM after 24 hrs by NR uptake assay; assay type: functional, cell-based; details: dose 1-10 µM, time 24.5 hrs; in short: as §6
[17] = tested on: HUVEC; assay: Cytotoxicity against HUVEC cells incubated for 24 to 48 hrs by Celltiter-Glo assay; assay type: cell-based, Homo sapiens; details: huvec
[18] = target: T3, MAO-A (Homo sapiens, UniProt P21397); assay: as §3, with “cells at 10 uM” for “cells”, “analysis relative to control” for “analysis”; details: probe kynuramine, time 40 min; in short: as §4
T3 sequence (P21397 whole entry): T2 sequence (P21397 whole entry)

[19] = target: T1, Amine oxidase [flavin-containing] B; assay: as §1, with “cells at 10 uM” for “cells”, “analysis relative to control” for “analysis”; details: BTI-TN-5B1-4, human, 0.5 h, time 40 min; in short: as §4
[20] = target: T1, Amine oxidase [flavin-containing] B; assay: Time dependent inhibition of recombinant human MAO-B expressed in baculovirus infected BTI-TN- 5B1-4 insect cells assessed as increase in enzyme activity at IC80 measured after 120 mins; details: bti-tn-5b1-4, 2 h
[21] = tested on: Caco-2; assay: Cytotoxicity against human Caco-2 cells assessed as reduction in cell viability at 10 uM measured after 24 hrs by MTT assay relative to control; assay type: cell-based; details: caco-2, 24 h; in short: as §2
[22] = tested on: SH-SY5Y; assay: Cytotoxicity against human SH-SY5Y cells assessed as reduction in cell viability at 1 uM measured after 24 hrs by MTT assay relative to control; assay type: cell-based; in short: as §2

Chain of ATP-dependent translocase ABCB1 (P08183 whole entry): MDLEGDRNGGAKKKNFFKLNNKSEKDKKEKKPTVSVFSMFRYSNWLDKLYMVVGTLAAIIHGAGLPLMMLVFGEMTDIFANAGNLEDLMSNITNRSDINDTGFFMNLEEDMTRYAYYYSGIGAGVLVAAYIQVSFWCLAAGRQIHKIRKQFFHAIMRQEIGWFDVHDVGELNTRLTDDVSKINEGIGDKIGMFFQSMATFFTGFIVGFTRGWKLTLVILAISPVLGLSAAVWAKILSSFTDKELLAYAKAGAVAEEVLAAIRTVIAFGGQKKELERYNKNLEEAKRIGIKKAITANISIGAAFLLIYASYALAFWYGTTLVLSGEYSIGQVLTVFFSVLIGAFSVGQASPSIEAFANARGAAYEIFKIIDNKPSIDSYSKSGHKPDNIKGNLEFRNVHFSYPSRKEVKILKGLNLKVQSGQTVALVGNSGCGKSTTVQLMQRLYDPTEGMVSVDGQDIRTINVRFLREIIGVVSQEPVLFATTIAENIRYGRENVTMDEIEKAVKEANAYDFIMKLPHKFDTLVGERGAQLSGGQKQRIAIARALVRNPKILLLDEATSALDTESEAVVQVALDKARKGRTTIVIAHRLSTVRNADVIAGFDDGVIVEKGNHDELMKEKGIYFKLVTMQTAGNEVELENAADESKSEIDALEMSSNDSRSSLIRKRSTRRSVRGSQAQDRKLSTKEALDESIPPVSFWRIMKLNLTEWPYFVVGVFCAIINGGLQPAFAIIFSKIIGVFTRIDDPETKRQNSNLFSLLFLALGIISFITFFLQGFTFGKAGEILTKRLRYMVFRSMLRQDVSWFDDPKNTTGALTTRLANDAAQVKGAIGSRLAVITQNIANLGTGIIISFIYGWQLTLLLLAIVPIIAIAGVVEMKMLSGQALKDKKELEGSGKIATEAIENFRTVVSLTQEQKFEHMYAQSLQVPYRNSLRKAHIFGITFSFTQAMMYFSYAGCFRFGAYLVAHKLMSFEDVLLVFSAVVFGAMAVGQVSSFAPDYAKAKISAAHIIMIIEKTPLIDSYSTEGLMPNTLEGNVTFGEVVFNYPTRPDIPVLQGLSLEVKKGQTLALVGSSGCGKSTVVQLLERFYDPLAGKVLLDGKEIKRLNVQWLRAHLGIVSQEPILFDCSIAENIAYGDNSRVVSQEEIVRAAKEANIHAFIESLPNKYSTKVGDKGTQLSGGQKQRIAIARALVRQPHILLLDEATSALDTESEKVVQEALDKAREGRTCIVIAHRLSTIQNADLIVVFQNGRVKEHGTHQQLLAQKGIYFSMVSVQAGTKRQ
Chain of hERG (Q12809 whole entry): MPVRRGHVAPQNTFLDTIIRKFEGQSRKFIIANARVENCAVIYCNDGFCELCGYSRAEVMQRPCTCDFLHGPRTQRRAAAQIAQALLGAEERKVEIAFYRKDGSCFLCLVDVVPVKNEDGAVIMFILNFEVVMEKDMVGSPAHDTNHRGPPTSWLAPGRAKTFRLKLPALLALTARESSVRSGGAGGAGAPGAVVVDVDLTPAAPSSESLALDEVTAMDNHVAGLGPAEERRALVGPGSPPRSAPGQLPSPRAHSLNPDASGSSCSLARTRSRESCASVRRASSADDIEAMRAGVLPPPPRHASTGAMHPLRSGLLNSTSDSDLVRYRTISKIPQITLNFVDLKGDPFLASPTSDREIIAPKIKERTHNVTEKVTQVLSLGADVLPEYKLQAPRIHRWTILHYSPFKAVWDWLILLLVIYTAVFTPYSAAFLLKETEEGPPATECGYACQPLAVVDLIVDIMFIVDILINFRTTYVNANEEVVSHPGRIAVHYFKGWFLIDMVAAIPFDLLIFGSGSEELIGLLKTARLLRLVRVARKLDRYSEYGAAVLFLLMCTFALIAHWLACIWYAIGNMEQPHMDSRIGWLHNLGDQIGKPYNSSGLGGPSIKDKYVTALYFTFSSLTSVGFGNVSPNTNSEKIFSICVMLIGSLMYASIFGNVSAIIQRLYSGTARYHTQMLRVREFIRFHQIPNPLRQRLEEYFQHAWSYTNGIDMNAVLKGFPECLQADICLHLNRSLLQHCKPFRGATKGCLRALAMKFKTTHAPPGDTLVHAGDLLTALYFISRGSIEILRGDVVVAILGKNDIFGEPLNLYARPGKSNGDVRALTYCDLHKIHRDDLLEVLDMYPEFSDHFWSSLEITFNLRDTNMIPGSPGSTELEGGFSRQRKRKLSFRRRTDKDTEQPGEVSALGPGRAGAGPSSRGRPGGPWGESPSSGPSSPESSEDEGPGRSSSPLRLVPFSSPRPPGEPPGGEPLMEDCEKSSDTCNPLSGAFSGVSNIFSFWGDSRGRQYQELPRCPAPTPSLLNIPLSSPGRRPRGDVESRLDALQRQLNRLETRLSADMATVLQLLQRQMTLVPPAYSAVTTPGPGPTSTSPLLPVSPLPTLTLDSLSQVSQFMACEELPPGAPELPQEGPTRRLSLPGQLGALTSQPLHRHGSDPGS

With `Cn1c(=O)c(C(=O)Nc2cccc(Cl)c2)cc2ccccc21` the solubility [1] was “Insoluble”.

For `Cn1c(=O)c(C(=O)Nc2ccc(Cl)c(Cl)c2)cc2ccccc21`, the solubility [1] was “Insoluble”.

In the case of `Cc1ccc(NC(=O)C2=Cc3ccccc3OC2)cc1C`, the IC50 [2] is reported as 0.0457 µM, the Activity [3] is reported as “Non-Toxic” and the IC50 [4] is reported as 13.7 µM. The Ratio IC50 [5] was 300 and the Activity [6] was “Non-Toxic”.

With `O=C(Nc1cccc(Cl)c1)c1coc2ccccc2c1=O` the Activity [7] was less than 10%, the Activity [8] was less than 10% and the Activity [9] was “inactive”. For the same compound, the Activity [3] was “Non-Toxic”, the Activity [10] was “Not Active” and the IC50 [11] was “Not Active”. The Activity [12] was less than 10%, the inhibition at 2 h, 10 µM [13] was less than 10% and the IC50 [14] was “Not Active”. For the same compound, the Activity [15] was less than 85%, the Activity [16] was “inactive” and the IC50 [17] was “Not Active”. The Activity [6] was “Non-Toxic”.

`O=C(Nc1cccc(Cl)c1)c1cc2ccccc2[nH]c1=O` gave an inhibition at 0.5 h, 10 µM [18] of 2.65% and an inhibition at 10 µM [19] of 8.9%.

In the case of `C[C@H](NCc1ccc(OCc2cccc(F)c2)cc1)C(N)=O` [SAFINAMIDE], the inhibition at 0.5 h, 10 µM [18] is reported as 30.5% and the TDI [20] is reported as “Active”.

Work on `O=C(Nc1cccc(Cl)c1)C1COc2ccccc2C1` (stereo not given) yielded an IC50 [2] of 0.957 µM, an inhibition at 0.5 h, 10 µM [18] of 10.9% and a Ratio IC50 [5] greater than 10.4.

For `Cc1ccc(NC(=O)C2COc3ccccc3C2)cc1C` (stereo not given), the IC50 [2] was 1.78 µM, the inhibition at 0.5 h, 10 µM [18] was 19.6% and the Ratio IC50 [5] was greater than 5.62.

For `O=C(Nc1cccc(Cl)c1)c1cc2ccccc2oc1=O`, the IC50 [2] was 0.0102 µM, the Activity [21] was 93.5% and the inhibition at 0.5 h, 10 µM [18] was 13.5%. It also gave an Activity [22] of 79.5%, a Ratio IC50 [5] greater than 985 and an Activity [15] of 71.8%. The Activity [6] was “Non-Toxic”.

In the case of `O=C(Nc1ccc(Cl)c(Cl)c1)C1COc2ccccc2C1` (stereo not given), the IC50 [2] is reported as 0.0788 µM, the Activity [3] is reported as “Non-Toxic” and the inhibition at 0.5 h, 10 µM [18] is reported as 16.4%. The Ratio IC50 [5] was greater than 127 and the Activity [6] was “Non-Toxic”.

`COc1ccc(NC(=O)C2=Cc3ccccc3OC2)cc1OC` showed an IC50 [2] of 2.87 µM, an inhibition at 0.5 h, 10 µM [18] of 20.2% and a Ratio IC50 [5] greater than 3.48.
